Experimental findings from ChEMBL document CHEMBL4270633, “Discovery of novel vinyl sulfone derivatives as anti-tumor agents with microtubule polymerization inhibitory and vascular disrupting activities” (Eur J Med Chem, 2018) are described below.

Data set [1] has as its system K562. In words: Antiproliferative activity against human K562 cells at 1 uM after 72 hrs by MTT assay. Type of data set: functional, cell-based. Background: Formazan colour is commonly taken as a measure of viable cells.
In data set [2] the test system is K562. Briefly: Antiproliferative activity against human K562 cells at 0.1 uM after 72 hrs by MTT assay relative to control. Type of data set: functional.
Data set [3] concerns K562. In words: Antiproliferative activity against human K562 cells after 72 hrs by MTT assay. To be noted: K562, 72 h. Type of data set: functional, cell-based. A digest of the protocol:
(§1)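 Cells seeded and held 24 h at 37 °C, 5% CO2, then exposed to a concentration series in medium with 0.1% DMSO for 72 h. MTT (5 mg/mL in PBS) added for 4 h and OD read at 490 nm. IC50 taken from dose-response curves; mean ± SD of at least three independent experiments.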

The subject of another data set is HepG2. In words: Antiproliferative activity against human HepG2 cells after 72 hrs by MTT assay. Type of data set: functional, cell-based. The settings on record: HepG2, 72 h. A digest of the protocol: as §1
The test system of the next data set is A549. In words: Antiproliferative activity against human A549 cells after 72 hrs by MTT assay. In kind it is functional, cell-based. The settings on record: A549, 72 h. A digest of the protocol: as §1
Data set [4] in a line: Inhibition of porcine brain tubulin polymerization after 30 mins by spectrophotometric method. Further details: species or system Sus scrofa. A digest of the protocol: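 Purified tubulin (2 mg/mL) in PEM buffer (80 mM PIPES pH 6.9, 0.5 mM EGTA, 2 mM MgCl2, 15% glycerol), preincubated on ice with compound or DMSO vehicle, then GTP added. Absorbance at 340 nm followed at 37 °C for 30 min. IC50 derived from area under the polymerization curve.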

A further data set concerns H22. Briefly: Antitumor activity against mouse H22 cells implanted in ICR mouse assessed as tumor growth inhibition at 8 mg/kg, iv administered once in 2 days for 21 days relative to control. In kind it is functional. To be noted: read-out: TGI. A digest of the protocol:
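Male ICR mice, five weeks old, inoculated s.c. in the right flank with 1 × 10^6 H22 cells. After one day, randomized into groups of six. Given i.v. 15 or 30 mg/kg daily for 21 days in 10% DMF/2% Tween 80/88% saline, or 8 mg/kg every 2 days; vehicle control given i.v. Tumors excised and weighed; inhibition (%) = (1 − treated/control mean tumor weight) × 100.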

The subject of the next data set is Mus musculus. In words: Toxicity in ICR mouse implanted with mouse H22 cells assessed as decrease in body weight at 8 mg/kg, iv administered once in 2 days for 21 days. Type of data set: organism-based. To be noted: in vivo. A digest of the protocol: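 H22 s.c. allograft in male ICR mice, groups of six. Dosing i.v. at 15 or 30 mg/kg once daily for 21 days (10% DMF/2% Tween 80/88% saline), or 8 mg/kg once every 2 days. Body weight recorded every 2 days.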

Active and inactive are the calls of the source. The calls are words filed in the database; no cut-off is given here.

Regarding `COc1cc(S(=O)(=O)/C=C/c2ccc(O)cc2)cc(OC)c1OC`, the outcome with K562 [1] and in the data set on K562 [2] was Active.
In general, IC50 refers to the concentration that inhibits the measured activity by half. On to `COc1ccc(/C=C/[S+]([O-])c2cc(OC)c(OC)c(OC)c2)cc1N` (stereo unspecified), for which the IC50 in the data set on K562 [3] came out at 746 nM; in the data set on HepG2 it was 753 nM; in the data set with A549, 2350 nM.
Regarding `COc1ccc(/C=C(\Cl)[S+]([O-])c2cc(OC)c(OC)c(OC)c2)cc1O` (stereo unspecified), the IC50 in the data set on K562 [3] was determined as 183 nM; in the data set with HepG2, 243 nM; in the data set on A549 it was 1200 nM; in data set [4] it was 3830 nM.
`CO/C(=C\c1ccc(OC)c(O)c1)S(=O)(=O)c1cc(OC)c(OC)c(OC)c1`: the IC50 is 190 nM with K562 [3], 599 nM with HepG2 and 2880 nM in the data set on A549.
For the compound `CC(=O)O[C@H]1C(=O)[C@@]2(C)[C@H]([C@H](OC(=O)c3ccccc3)[C@]3(O)C[C@H](OC(=O)[C@H](O)[C@@H](NC(=O)c4ccccc4)c4ccccc4)C(C)=C1C3(C)C)[C@]1(OC(C)=O)CO[C@@H]1C[C@@H]2O` [PACLITAXEL], the inhibition in vivo at 8 mg/kg with H22 turned out to be 74.6%. In addition, the Activity result in the data set with Mus musculus is reported as “Toxic”.
With `COc1ccc(/C=C(\C)[S+]([O-])c2cc(OC)c(OC)c(OC)c2)cc1O` (stereo unspecified), the IC50 in the data set with K562 [3] was more than 1000 nM; in the data set with HepG2 it was more than 1000 nM; with A549 it was more than 5000 nM.
For the compound `COc1cc(S(=O)(=O)/C=C/c2ccccc2)cc(OC)c1OC`, the result with K562 [1] and in the data set with K562 [2] was Active.
As to `COc1cc(S(=O)(=O)/C=C/c2ccc(F)cc2)cc(OC)c1OC`, the outcome with K562 [1] and with K562 [2] was Active.
For `COc1ccc(/C=C(\C)S(=O)(=O)c2cc(OC)c(OC)c(OC)c2)cc1O`, the IC50 with K562 [3] worked out at 580 nM; with HepG2, 710 nM; with A549, 2730 nM.
As for `COc1ccc(/C=C/C(=O)c2cc(OC)c(OC)c(OC)c2)cc1O`, the IC50 came out at 60 nM in the data set with K562 [3], 102 nM in the data set on HepG2, 387 nM in the data set with A549 and 3690 nM in data set [4].
On to `COc1ccc(/C=C(\Cl)S(=O)(=O)c2cc(OC)c(OC)c(OC)c2)cc1O`, for which the values for the IC50 in the data set on K562 [3], in the data set on HepG2 and in the data set with A549 were more than 1000 nM, more than 1000 nM and more than 5000 nM, respectively.
As for `COc1cc(S(=O)(=O)/C=C/c2ccc(N(C)C)cc2)cc(OC)c1OC`, the outcome in the data set on K562 [1] and in the data set with K562 [2] was Active.
For the compound `COc1cc(/C=C/S(=O)(=O)c2cc(OC)c(OC)c(OC)c2)cc(OC)c1OC`, the outcome with K562 [1] and in the data set with K562 [2] was Active.
On to `COc1ccc(/C=C/S(=O)(=O)c2cc(OC)c(OC)c(OC)c2)cc1O`, for which, in the data set with K562 [1], the outcome was Active. The compound also returned an Activity in the data set with K562 [2] of 35.3%. Further, the IC50 was found to be 219 nM with K562 [3], 267 nM in the data set with HepG2, 2280 nM with A549 and 8230 nM in data set [4].
As for `COc1ccc(/C=C/[S+]([O-])c2cc(OC)c(OC)c(OC)c2)cc1O` (stereo unspecified), the IC50 turned out to be 258 nM in the data set with K562 [3], 307 nM with HepG2, 1460 nM in the data set with A549 and 7180 nM in data set [4].
For the compound `COc1ccc(/C=C(\C#N)S(=O)(=O)c2cc(OC)c(OC)c(OC)c2)cc1O`, the IC50 was more than 1000 nM with K562 [3], more than 1000 nM with HepG2 and more than 5000 nM in the data set with A549.
Consider `COc1ccc(/C=C/S(=O)(=O)c2cc(OC)c(OC)c(OC)c2)cc1F`, for which the result in the data set with K562 [1] and in the data set with K562 [2] was Active.
As to `COc1cc(S(=O)(=O)/C=C/c2ccc([N+](=O)[O-])cc2)cc(OC)c1OC`, the outcome with K562 [1] and in the data set on K562 [2] was Active.
Turning to `COc1ccc(/C=C/S(=O)(=O)c2cc(OC)c(OC)c(OC)c2)cc1OC`, the result in the data set on K562 [1] and in the data set on K562 [2] was Active.
Consider `COc1cc(S(=O)(=O)/C=C/c2ccc(C)cc2)cc(OC)c1OC`, for which the result with K562 [1] and in the data set on K562 [2] was Active.
For `COc1cc(S(=O)(=O)/C=C/c2ccc(O)c(O)c2)cc(OC)c1OC`, the result in the data set on K562 [1] was Active. For the same compound, the result with K562 [2] was inactive.
Taken in the same sequence, the figures for `COc1ccc(/C=C/S(=O)(=O)c2cc(OC)c(OC)c(OC)c2)cc1` were “Active” and “Active”.
Take `COc1ccc(/C=C(\C#N)[S+]([O-])c2cc(OC)c(OC)c(OC)c2)cc1O` (stereo unspecified): the figures for the IC50 in the data set on K562 [3], with HepG2 and in the data set on A549 were more than 1000 nM, more than 1000 nM and more than 5000 nM, respectively.
For `COc1ccc(/C=C(\F)S(=O)(=O)c2cc(OC)c(OC)c(OC)c2)cc1O`, the IC50 worked out at 473 nM in the data set on K562 [3], 591 nM with HepG2 and 1310 nM in the data set with A549.
